From PubChem BioAssay
SENP1 FRET inh: SENP1 (human) catalytic domain inhibition. recombinant SENP1 catalytic domain, CyPet-SUMO1-YPet FRET cleavage. inhibition, % at 10 µM. actives 0.21% (n = 360,000);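 active = inhibition at least 30% at 10 µM, raw YFP signal under a set limit, fluorescence ratio 0.5 to 1.5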;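 also: 0% = enzyme with DMSO and 100% = no enzyme wells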
Target sequence (Q9P0U3 419-644 limits assumed): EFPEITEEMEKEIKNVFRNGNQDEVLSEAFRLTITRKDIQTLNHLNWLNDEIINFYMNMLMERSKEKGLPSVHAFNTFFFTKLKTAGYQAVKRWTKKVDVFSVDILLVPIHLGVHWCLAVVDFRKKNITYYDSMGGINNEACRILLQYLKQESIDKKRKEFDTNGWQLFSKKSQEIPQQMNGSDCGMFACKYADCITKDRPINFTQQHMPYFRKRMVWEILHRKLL
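Test system: recombinant human SENP1 catalytic domain, His6-tagged / Medium: pH 8 Tris buffer with EDTA, NaCl, BME, BSA, NP40, catalase / Also added: SUMO1 FRET substrate flanked by Cypet and Ypet, 25 nM / Times: 50 min reaction at room temperature / Signal: FRET, CFP and YFP emission / Control set: no-enzyme low control and enzyme-plus-DMSO high control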
SENP8 block-1: SENP8 (human) protease inhibition; Q96LD8; AID 602440; actives 0.64% (n = 360,000); recombinant SENP8, Nedd8 substrate fluorescence; inhibition, % at 20 µM; in the data active = inhibition mostly above about 40%, no sharp cut-off; inactive = mostly below about 27%
Target sequence (Q96LD8 whole entry, looked up): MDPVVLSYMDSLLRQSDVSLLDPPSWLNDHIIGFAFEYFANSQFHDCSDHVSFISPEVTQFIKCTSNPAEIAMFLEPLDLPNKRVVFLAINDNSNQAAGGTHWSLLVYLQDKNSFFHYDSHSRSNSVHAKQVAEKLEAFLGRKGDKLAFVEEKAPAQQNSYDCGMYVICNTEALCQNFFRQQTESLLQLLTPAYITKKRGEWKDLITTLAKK
Platelet DG rel: platelet dense granule release activity; human platelet-rich plasma, SFLLRN dense granule ATP release, luminescence; inhibition, %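 (compounds screened at 7.5 µM in platelet-rich plasma)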; actives 0.22% (n = 300,000); AID 1663;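 active = mean replicate score, as percent of positive control, at or above 50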
SENP8 block-2: blocks the human protease SENP8; actives 1.2% (n = 330,000); purified SENP8, Z-RLRGG-aminoluciferin cleavage, luminescence; Q96LD8; inhibition, % at 10 µM; in the data active = inhibition above about 50%
SENP6 block: inhibitors of human SENP6 protease | Q9GZR1 | Recombinant SENP6 catalytic domain, aminoluciferin luminescence | inhibition, % at 10 µM | actives 1.8% (n = 330,000);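 active = inhibition above about 50% at the single tested dose, limit read from the data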;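 also: plate controls were DMSO wells with enzyme for no effect and DMSO wells lacking enzyme for full effect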
SENP7 inh: inhibitors of human SENP7 protease. inhibition, % at 5 µM. recombinant SENP7, Z-RLRGG-aminoluciferin luminescence, 40 min. actives 1.5% (n = 330,000);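 active = inhibition above about 50% at the single test dose, limit read from the data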;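 also: plate controls were DMSO with enzyme for no effect and no enzyme buffer wells for full effect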
SENP8 confirm: human SENP8 inhibition, confirmed; actives 40% (n = 6,200); inhibition, % at 12.5 µM; shares compounds with SENP7 inh; Recombinant SENP8, Z-RLRGG-aminoluciferin luminescence, 60 min;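 active = mean inhibition across replicates above about 50%, limit read from the data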
SENP6 conf: confirmation of human SENP6 protease inhibitors; shares compounds with SENP7 inh; recombinant SENP6, Z-RLRGG-aminoluciferin luminescence; inhibition, % at 12.5 µM; actives 58% (n = 6,200); AID 488915
SENP7 conf: human SENP7 inhibition, confirmed. shares compounds with SENP7 inh. recombinant SENP7, Z-RLRGG-aminoluciferin luminescence, 40 min. inhibition, % at 12.5 µM. actives 69% (n = 6,200)
Casp3 select: caspase-3 inhibition (SENP selectivity assay); shares compounds with SENP7 inh; purified caspase-3, Z-DEVD-aminoluciferin luminescence, 60 min; inhibition, % at 12.5 µM; actives 60% (n = 6,200);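 active = mean inhibition above about 50%, limit read from the data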;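 also: plate controls were enzyme with DMSO for no effect and wells without caspase-3 for full effect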
Target sequence (P42574 28-227 limits assumed): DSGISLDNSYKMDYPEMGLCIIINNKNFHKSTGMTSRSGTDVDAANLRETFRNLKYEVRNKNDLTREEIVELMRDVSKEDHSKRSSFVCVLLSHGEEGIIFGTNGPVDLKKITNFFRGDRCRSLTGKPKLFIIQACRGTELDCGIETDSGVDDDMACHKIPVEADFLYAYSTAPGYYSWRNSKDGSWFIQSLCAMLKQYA
SENP luc ctr: interferes with luciferase luminescence in SENP counter-screen. shares compounds with SENP7 inh. Pre-incubated SENP8/Z-RLRGG-aminoluciferin, luciferase luminescence interference. inhibition, % at 12.5 µM. actives 39% (n = 6,200). AID 488919;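 active = mean inhibition above about 50% when retested at one dose, limit read from the data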;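 also: plate controls were DMSO wells with completed reaction for no effect and substrate without enzyme for full effect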
Active calls of the source: *; ? = inconclusive; · = no result given. Compounds with a hit are over-represented: about 2.6% of the library has one in this group of screens.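 The calls were made as follows, unless noted: active = mean inhibition above about 50% in the one-dose retest (limit read from the data); inactive = the rest.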

SMILES | SENP1 FRET inh | SENP8 block-1 | Platelet DG rel | SENP8 block-2 | SENP6 block | SENP7 inh | SENP8 confirm | SENP6 conf | SENP7 conf | Casp3 select | SENP luc ctr
CCOC(=O)c1cc(NC(=O)Nc2ccccc2Cl)c(C)nc1C | 1 | 0 | 2 | 4 | -5 | -7 | · | · | · | · | ·
CCOC(=O)Nc1ccc(C)cc1NC(=O)OCC | 1 | 7 | 0 | 0 | -6 | 9 | · | · | · | · | ·
O=C(COc1ccc(Cl)cc1Cl)Nc1ccc(Cl)cn1 | 2 | -4 | 7 | 72* | 84* | 1 | 44 | 43 | 47 | 59* | 31
COc1cc(/C=C2/SC(=S)N(Cc3ccccc3)C2=O)ccc1OCC(=O)O | -55 | 14 | -1 | -12 | 7 | -5 | · | · | · | · | ·
O=C(CN1C(=O)NC2(CCCCCC2)C1=O)Nc1ccccc1[N+](=O)[O-] | -1 | 15 | · | 6 | 9 | 4 | · | · | · | · | ·
Clc1ccc(CNc2cnccn2)cc1 | -5 | -421 | 4 | 3 | -14 | 6 | · | · | · | · | ·
COc1ccc(-c2c(-c3cc(OC)cc(OC)c3)n(C)c3ccc(Br)cc23)cc1 | 0 | -485 | · | 1 | -8 | -6 | · | · | · | · | ·
Cc1cc(OCc2nc(-c3cccnc3)no2)c(C)cc1Br | 1 | 8 | 0 | -3 | 18 | 3 | · | · | · | · | ·
c1ccc(-c2ccc(-c3ccncn3)cc2)cc1 | -2 | -99 | 2 | 51* | 61* | 84* | 6 | 16 | 32 | 26 | 11
O=C(CCN1C(=O)S/C(=C\c2ccc(Cl)cc2)C1=O)Nc1ccc(C(=O)O)cc1 | 1 | 3 | -4 | -4 | 1 | -5 | · | · | · | · | ·
COc1cccc(/C=C/c2ccc3cccc(O)c3n2)c1 | 4 | -60 | 10 | 89* | 93* | 92* | 92* | 95* | 102* | 90* | 66*
Oc1ccc(-c2nc3ccccc3s2)cc1 | -5 | -437 | ? | 96* | 98* | 99* | 99* | 99* | 102* | 95* | 95*
COc1cc2ccccc2cc1C(=O)Nc1ccc(O)cc1 | -28 | -89 | 3 | 44 | 63* | 57* | 8 | 37 | 87* | 60* | 3
COc1cc(OC)c(C2Nc3cccc4cccc(c34)N2)c(OC)c1 | -14 | -290 | 1 | 23 | 58* | 5 | 15 | 26 | 1 | -3 | -4
O=C(CCN1C(=O)S/C(=C/c2ccccc2)C1=O)Nc1ccc(C(=O)O)c(O)c1 | 1 | 5 | 4 | 45 | 57* | 10 | 60* | 55* | 74* | 32 | 65*
O=C(Nc1nc2ccccc2[nH]1)c1cccc(Br)c1 | 0 | -11 | -6 | 3 | -17 | 57* | -6 | 1 | 3 | 34 | 10
Cc1nc2cc(NC(=O)Nc3ccccc3Cl)ccc2n1C | 1 | 6 | ? | 93* | 88* | 97* | 86* | 92* | 99* | 94* | 91*
N=C1/C(=C/c2cccs2)C(=O)N=C2SN=C(SCc3ccccc3)N12 | 1 | 27 | 2 | 29 | 66* | 19 | 47 | 59* | 31 | 15 | 33
CC(C)(C)NC(=O)COc1ccc(-c2ccccc2)cc1 | 1 | 14 | 2 | -1 | 51* | 32 | 36 | 28 | 62* | 31 | 21
CCn1nnnc1NCc1ccc(OCc2c(F)cccc2Cl)c(OC)c1 | 0 | 17 | -2 | -5 | 11 | -9 | · | · | · | · | ·
COc1cccc(Nc2nc(-c3ccc(O)cc3)cs2)c1 | -3 | -40 | 11 | 0 | 36 | -2 | · | · | · | · | ·
O=C(/C=C/Nc1ccc(F)cc1F)c1ccc(Br)cc1 | -101 | -64 | -3 | 0 | 16 | 67* | -6 | -3 | -1 | 17 | 3
COc1ccc2nc(NC(=O)c3ccc(F)cc3)sc2c1 | 2 | -237 | 3 | 25 | 64* | 90* | 8 | 37 | 32 | 25 | -1
Cc1ccc(NC(=O)c2cnccn2)cc1 | 1 | 12 | -1 | 10 | 14 | 21 | · | · | · | · | ·
CC(=O)c1ccc2c(c1)OCCOCCOCCO2 | 1 | 7 | -3 | -5 | -17 | 8 | · | · | · | · | ·
SMILES | SENP1 FRET inh | SENP8 block-1 | Platelet DG rel | SENP8 block-2 | SENP6 block | SENP7 inh | SENP8 confirm | SENP6 conf | SENP7 conf | Casp3 select | SENP luc ctr
COc1ccc(C)cc1Nc1n[n+](-c2ccccc2)c(-c2ccc(SC)cc2)s1 | 1 | -11 | -4 | 60* | 69* | 14 | 5 | 66* | 89* | 78* | 70*
Cc1cccc(-n2ncc3c(N4CCOCC4)ncnc32)c1 | 2 | 15 | 8 | 70* | 71* | 79* | 78* | 76* | 91* | 86* | 61*
O=C(/C=C/Nc1cccc(F)c1)c1ccco1 | -77 | -265 | 13 | 52* | 82* | 73* | -10 | 72* | 94* | 85* | 78*
CC(Sc1ccccc1)C(=O)N1CCN(S(=O)(=O)c2ccccc2C(F)(F)F)CC1 (stereo not given) | 1 | 4 | 2 | -5 | -14 | -6 | · | · | · | · | ·
O=C(Cc1cccs1)Nc1ccccc1C(=O)O | 0 | 6 | -1 | 45 | 63* | 31 | 52* | 50* | 84* | 88* | 71*
Cc1ccccc1NS(=O)(=O)c1cccc(C(=O)Nc2cccc(C(=O)O)c2)c1 | 1 | 13 | 8 | 34 | 65* | 12 | 52* | 44 | 72* | 12 | 26
C/C(=N/N=C/c1ccc(N(C)C)cc1)c1ccccc1 | -35 | -43 | 56* | 98* | 97* | 101* | 3 | 80* | 101* | 67* | 26
COc1cccc(C(=O)Nc2nc3ccccc3s2)c1 | -4 | -17 | -3 | 86* | 90* | 91* | 90* | 91* | 99* | 83* | 60*
O=c1[nH]c2ccccc2nc1/C=C(\O)c1cccs1 | -28 | -233 | -1 | 18 | 38 | 4 | · | · | · | · | ·
CS(=O)(=O)N1CCN(c2ccc(NC(=O)CSc3nnc(-c4ccco4)o3)cc2)CC1 | 5 | -2 | 3 | -2 | 5 | -6 | · | · | · | · | ·
Cc1ccc(C(=O)OCC(=O)c2ccc(Cl)s2)s1 | 1 | 25 | 2 | 30 | 54* | 24 | 52* | 46 | 80* | 40 | 28
